# In ChEMBL document CHEMBL1121477, “Noval antitumor nitrosoureas and related compounds and their reactions with DNA” (1980):
# “And” between values parts separate entries of the source, which are not always exact repeats. Identical values can stand only once.
# Assays:
# L1210 [1] = test: Antitumor activity against lymphoid leukemia L1210 cell implanted in mice was measured by mean survival of mice expressed as treated/control at a dosage of 1.3 mg/kg (25.3/9.6); assay type: functional, Mus musculus
# [2] = Compound was evaluated for its ability to exhibit alkylating property toward DNA at 5 mM in 180 min; assay type: functional
# How it was run: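 Alkylation was measured with PM2 covalently closed circular DNA (1.2 A280 units, 90% CCC) and 5 mM agent in 200 µL at 37 °C. Aliquots were taken into 20 mM potassium phosphate pH 11.8, 0.4 mM EDTA and 0.5 µg/mL ethidium, heated at 96 °C for 4 min, then rapidly cooled. Fluorescence loss relative to control gives the extent of alkylation.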
# L1210 [3] = test: Antitumor activity against lymphoid leukemia L1210 cell implanted in mice was measured by %T/C at a dosage of 1.3 mg/kg; assay type: functional, Mus musculus
# L1210 [4] = test: Antitumor activity against lymphoid leukemia L1210 cell implanted in mice was measured by wt.change of treated mice minus wt. change of control mice at 1.3 mg/kg from day 0-5 (-2.9/0.3); assay type: functional, Mus musculus
# [5] = Percent ability of compound to produce DNA interstrand cross-links was determined by the ethidium fluorescence assay at 6 hr and compared with antileukemic property; assay type: functional; set-up: concentration or dose not given beside the values
# How it was run: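 λ-DNA (1.0 A260 unit) was incubated with 5 mM compound in 50 mM potassium phosphate pH 7.2 at 37 °C. Aliquots went into 20 mM potassium phosphate pH 11.8, 0.4 mM EDTA and 0.5 µg/mL ethidium, were heated at 96 °C for 3 min and rapidly cooled. Fluorescence relative to control ×100 gives % DNA molecules with ≥1 interstrand cross-link; accuracy about ±2%.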
# L1210 [6] = test: Antitumor activity against lymphoid leukemia L1210 cell implanted in mice was measured by number of survivors on day 5 at a dosage of 1.3 mg/kg (6/6); assay type: functional, Mus musculus
# L1210 [7] = test: Antitumor activity against lymphoid leukemia L1210 cell implanted in mice was measured by %T/C at a dosage of 100 mg/kg; assay type: functional, Mus musculus
# How it was run: (§1)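 L1210 leukemia cells (10^5) implanted intraperitoneally in mice on day 0. Compounds were suspended in saline plus Tween 80 and injected intraperitoneally within 5 min of preparation, following Cancer Chemotherapy National Service Center specifications; dose is given per day. Read-outs were weight change from day 0 to 5 (treated vs control), survivors on day 5, mean survival time treated/control, and %T/C.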
# L1210 [8] = test: Antitumor activity against lymphoid leukemia L1210 cell implanted in mice was measured by number of survivors on day 5 at a dosage of 100 mg/kg (6/6); assay type: functional, Mus musculus; how it was run: as §1
# L1210 [9] = test: Antitumor activity against lymphoid leukemia L1210 cell implanted in mice was measured by mean survival of mice expressed as treated/control at a dosage of 100 mg/kg (15.4/9.7); assay type: functional, Mus musculus; how it was run: as §1
# L1210 [10] = test: Antitumor activity against lymphoid leukemia L1210 cell implanted in mice was measured by wt.change of treated mice minus wt. change of control mice at 100 mg/kg from day 0-5 (-2.2/1.4); assay type: functional, Mus musculus; how it was run: as §1
# Mus musculus [11] = test: Antitumor activity against lymphoid leukemia L1210 cell implanted in mice was measured by number of survivors on day 5 at a dosage of 0.9 mg/kg (6/6); assay type: functional
# Mus musculus [12] = test: Antitumor activity against lymphoid leukemia L1210 cell implanted in mice was measured by mean survival of mice expressed as treated/control at a dosage of 0.9 mg/kg (15.6/11.1); assay type: functional
# Mus musculus [13] = test: Antitumor activity against lymphoid leukemia L1210 cell implanted in mice was measured by %T/C at a dosage of 0.9 mg/kg; assay type: functional
# Mus musculus [14] = test: Antitumor activity against lymphoid leukemia L1210 cell implanted in mice was measured by wt.change of treated mice minus wt. change of control mice at 0.9 mg/kg from day 0-5 (-1.4/0.4); assay type: functional
# L1210 [15] = test: Antitumor activity against lymphoid leukemia L1210 cell implanted in mice was measured by wt.change of treated mice minus wt. change of control mice at 200 mg/kg from day 0-5 (-4.4/1.4); assay type: functional, Mus musculus; how it was run: as §1
# L1210 [16] = test: Antitumor activity against lymphoid leukemia L1210 cell implanted in mice was measured by mean survival of mice expressed as treated/control at a dosage of 200 mg/kg (14.9/9.8); assay type: functional, Mus musculus; how it was run: as §1
# L1210 [17] = test: Antitumor activity against lymphoid leukemia L1210 cell implanted in mice was measured by number of survivors on day 5 at a dosage of 200 mg/kg (6/6); assay type: functional, Mus musculus; how it was run: as §1
# L1210 [18] = test: Antitumor activity against lymphoid leukemia L1210 cell implanted in mice was measured by %T/C at a dosage of 200 mg/kg; assay type: functional, Mus musculus; how it was run: as §1
# L1210 [19] = test: Antitumor activity against lymphoid leukemia L1210 cell implanted in mice was measured by %T/C at a dosage of 1 mg/kg; assay type: functional, Mus musculus
# L1210 [20] = test: Antitumor activity against lymphoid leukemia L1210 cell implanted in mice was measured by mean survival of mice expressed as treated/control at a dosage of 1 mg/kg (12.3/10.5); assay type: functional, Mus musculus
# L1210 [21] = test: Antitumor activity against lymphoid leukemia L1210 cell implanted in mice was measured by %T/C on a 1-9 day schedule; assay type: functional, Mus musculus
# L1210 [22] = test: Antitumor activity against lymphoid leukemia L1210 cell implanted in mice was measured by mean survival of mice expressed as treated/control at a dosage of 200 mg/kg (16.4/16.9); assay type: functional, Mus musculus; how it was run: as §1
# L1210 [23] = test: Antitumor activity against lymphoid leukemia L1210 cell implanted in mice was measured by wt.change of treated mice minus wt. change of control mice at 200 mg/kg from day 0-5 (-1.1/1.4); assay type: functional, Mus musculus; how it was run: as §1
structure (smiles),measurement,setting,value
NC(=O)N(CCCl)N=O,Mean survival,L1210 [1],25.3 time day-1
same,Alkylation,[2],70%
same,T/C,L1210 [3],263%
same,Change in weight,L1210 [4],-2.9 g
same,Activity,[5],37%
same,Survivals,L1210 [6],6
Cc1ccc(S(=O)(=O)OCCCl)cc1,Alkylation,[2],0%
O=NN(CC[S+]([O-])CCCl)C(=O)NC1CCCCC1 (stereo not given),T/C,L1210 [7],159%
same,Alkylation,[2],84%
same,Survivals,L1210 [8],6
same,Mean survival,L1210 [9],15.4 time day-1
same,Activity,[5],0%
same,Change in weight,L1210 [10],-2.2 g
O=S(=O)(OCCCl)C(F)(F)F,Alkylation,[2],40%
O=[N+]([O-])c1ccc(S(=O)(=O)OCCCl)cc1,Alkylation,[2],0%
CCOC(=O)N(CCCl)N=O,Survivals,Mus musculus [11],6
same,Mean survival,Mus musculus [12],15.6 time day-1
same,Activity,[5],12% and 24% and 28%
same,T/C,Mus musculus [13],140%
same,Change in weight,Mus musculus [14],-1.4 g
CS(=O)(=O)OCCCl,Alkylation,[2],0%
CC(=O)N(CCCl)N=O,Activity,[5],44%
O=NN(CCOCCCl)C(=O)NC1CCCCC1,Change in weight,L1210 [15],-4.4 g
same,Alkylation,[2],66%
same,Mean survival,L1210 [16],14.9 time day-1
same,Survivals,L1210 [17],6
same,Activity,[5],0%
same,T/C,L1210 [18],152%
Cc1ccc(S(=O)(=O)N(CCCl)N=O)cc1,T/C,L1210 [19],117%
same,Activity,[5],0%
same,Mean survival,L1210 [20],12.3 time day-1
O=NN(CCCl)C(=O)OCCCSSCCCOC(=O)N(CCCl)N=O,T/C,L1210 [21],136%
same,Activity,[5],8% and 25% and 21%
O=NN(CCSCCO)C(=O)NC1CCCCC1,Alkylation,[2],96%
same,Mean survival,L1210 [22],16.4 time day-1
same,Survivals,L1210 [17],6
same,Activity,[5],0%
same,Change in weight,L1210 [23],-1.1 g
same,T/C,L1210 [18],110%
CCN(N=O)C(N)=O,Alkylation,[2],53%
